Experimental data reported in ChEMBL document CHEMBL1122643, “Alpha-adrenoreceptor reagents. 2. Effects of modification of the 1,4-benzodioxan ring system on alpha-adrenoreceptor activity” (J Med Chem, 1984).
Activity calls are given as the source filed them. The calls are words filed in the database; no cut-off is given here.

What was measured:
[1] = target: T1, Alpha-2 adrenergic receptor (Mus musculus) (UniProt P30545+Q01338+Q01337); assay: Inhibition of alpha-2 adrenergic receptor; format: functional
[2] = target: T1, Alpha-2 adrenergic receptor (Mus musculus); assay: Presynaptic alpha-2 adrenergic receptor agonist activity in isolated mouse vas deferens; format: functional, tissue-based
How it was run: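 Vasa deferentia from adult male MFI mice (>30 g) were held at 0.5 g initial tension in Mg-free Krebs solution at 30 °C, gassed with 95% O2/5% CO2. Tissues were field-stimulated at 0.1 Hz with 3-ms pulses, with voltage (100-140 V) set for about 100-mg twitches, recorded isometrically. Potency was expressed relative to the standard, run before and after each analogue curve in the same tissue.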

[3] = target: T2, Adrenergic receptor alpha-1 (Rattus norvegicus, UniProt P15823+P23944+P43140); assay: Alpha-1 adrenergic receptor […] in rat anococcygeus assay; format: functional
T2 sequence (P15823 whole entry): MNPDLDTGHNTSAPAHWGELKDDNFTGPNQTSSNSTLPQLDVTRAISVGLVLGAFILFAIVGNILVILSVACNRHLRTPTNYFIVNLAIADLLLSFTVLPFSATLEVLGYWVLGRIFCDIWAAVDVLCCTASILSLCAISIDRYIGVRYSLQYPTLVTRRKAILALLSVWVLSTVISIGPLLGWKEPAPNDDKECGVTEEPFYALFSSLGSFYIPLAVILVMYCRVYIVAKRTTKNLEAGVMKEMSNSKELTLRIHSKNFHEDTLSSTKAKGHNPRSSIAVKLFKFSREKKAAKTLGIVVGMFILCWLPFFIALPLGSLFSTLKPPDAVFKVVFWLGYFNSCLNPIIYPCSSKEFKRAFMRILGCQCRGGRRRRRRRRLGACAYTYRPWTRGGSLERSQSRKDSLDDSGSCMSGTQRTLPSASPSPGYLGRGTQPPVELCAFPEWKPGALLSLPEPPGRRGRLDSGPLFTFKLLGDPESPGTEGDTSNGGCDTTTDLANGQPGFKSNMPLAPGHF
T2 sequence (P23944 whole entry): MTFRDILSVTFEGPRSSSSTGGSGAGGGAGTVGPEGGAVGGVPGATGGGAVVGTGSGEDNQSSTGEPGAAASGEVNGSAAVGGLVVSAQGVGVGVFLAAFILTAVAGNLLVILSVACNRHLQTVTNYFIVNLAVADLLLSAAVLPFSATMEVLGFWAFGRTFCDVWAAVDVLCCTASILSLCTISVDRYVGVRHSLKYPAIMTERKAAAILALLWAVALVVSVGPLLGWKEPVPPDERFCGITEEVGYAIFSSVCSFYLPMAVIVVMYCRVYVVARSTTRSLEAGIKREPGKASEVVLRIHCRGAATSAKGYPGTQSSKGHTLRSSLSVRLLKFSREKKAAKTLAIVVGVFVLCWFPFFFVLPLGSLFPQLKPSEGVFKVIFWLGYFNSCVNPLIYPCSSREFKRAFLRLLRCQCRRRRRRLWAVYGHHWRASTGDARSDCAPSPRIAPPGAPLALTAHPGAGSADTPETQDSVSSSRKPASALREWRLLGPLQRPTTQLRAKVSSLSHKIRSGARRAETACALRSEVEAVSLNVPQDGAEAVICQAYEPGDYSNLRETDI
T2 sequence (P43140 whole entry): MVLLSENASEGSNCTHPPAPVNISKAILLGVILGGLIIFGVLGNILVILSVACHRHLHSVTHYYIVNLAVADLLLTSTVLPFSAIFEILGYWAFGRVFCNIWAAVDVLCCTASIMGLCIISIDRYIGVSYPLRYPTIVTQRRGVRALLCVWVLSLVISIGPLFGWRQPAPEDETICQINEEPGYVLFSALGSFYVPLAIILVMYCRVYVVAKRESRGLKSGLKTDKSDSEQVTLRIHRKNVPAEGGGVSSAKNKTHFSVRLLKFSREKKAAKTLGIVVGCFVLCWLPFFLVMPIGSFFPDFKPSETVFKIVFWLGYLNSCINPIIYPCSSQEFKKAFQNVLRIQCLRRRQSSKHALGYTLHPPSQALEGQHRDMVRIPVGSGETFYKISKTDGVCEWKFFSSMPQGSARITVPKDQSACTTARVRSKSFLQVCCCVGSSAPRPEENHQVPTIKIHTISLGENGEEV
How it was run: (§1)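 Isolated tissue agonist test, potency compared directly with the standard in the same experiment. Standard dose-response curves were run before and after the test compound's curve. Rat anococcygeus (male Sprague-Dawley, 200-250 g; Krebs, 30 °C, 95% O2/5% CO2) was compared with phenylephrine. Field-stimulated mouse vas deferens (0.1 Hz, Mg-free Krebs, 30 °C) was compared with clonidine.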

[4] = target: T1, Alpha-2 adrenergic receptor (Mus musculus); assay: Presynaptic alpha-2 adrenergic receptor from mouse vas deferens agonistic activity relative to clonidine = 1.; format: functional, tissue-based; how it was run: as §1
[5] = target: T1, Alpha-2 adrenergic receptor (Mus musculus); assay: Ability to antagonize the inhibitory effect of clonidine on the mouse vas deferens is the presynaptic alpha-2 adrenergic receptor antagonist potency relative to idazoxan = 1.; format: functional, tissue-based
How it was run: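 Male adult mouse vasa deferentia (MFI >30 g), 0.5 g initial tension, Mg-free Krebs, 30 °C, 95% O2/5% CO2. Field stimulation at 0.1 Hz, 3-ms pulses, 100-140 V set to give ~100-mg twitch, recorded isometrically.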

[6] = target: T3, Adrenergic receptor alpha-1 (Rattus norvegicus) (UniProt P15823+P23944+P43140); assay: Agonism at Alpha-1 adrenoceptor determined in rat anococcygeus preparation; Inactive.; format: functional; how it was run: as §1
[7] = target: T3, Adrenergic receptor alpha-1 (Rattus norvegicus); assay: In vitro inhibition of the contractile effect of phenylephrine on the isolated rat anococcygeus; potency relative to idazoxan.; format: functional
[8] = target: T4, Alpha-2 adrenergic receptor (Mus musculus, UniProt P30545+Q01338+Q01337); assay: Alpha-2 adrenergic receptor […] in mouse vas deferens relative to clonidine; format: functional, tissue-based; how it was run: as §1
T4 sequence (P30545 whole entry): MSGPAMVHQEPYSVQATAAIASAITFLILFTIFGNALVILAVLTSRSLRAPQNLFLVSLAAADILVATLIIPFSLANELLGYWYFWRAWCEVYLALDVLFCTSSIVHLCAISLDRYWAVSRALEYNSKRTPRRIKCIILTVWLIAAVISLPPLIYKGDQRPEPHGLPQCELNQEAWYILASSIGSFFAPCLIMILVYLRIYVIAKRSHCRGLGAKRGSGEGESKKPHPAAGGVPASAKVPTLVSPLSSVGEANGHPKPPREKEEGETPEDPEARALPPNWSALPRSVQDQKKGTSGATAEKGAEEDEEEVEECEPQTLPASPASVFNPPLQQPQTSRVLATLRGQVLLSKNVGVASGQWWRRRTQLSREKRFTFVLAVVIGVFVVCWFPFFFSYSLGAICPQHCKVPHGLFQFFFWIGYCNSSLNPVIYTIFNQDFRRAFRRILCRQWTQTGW
T4 sequence (Q01338 whole entry): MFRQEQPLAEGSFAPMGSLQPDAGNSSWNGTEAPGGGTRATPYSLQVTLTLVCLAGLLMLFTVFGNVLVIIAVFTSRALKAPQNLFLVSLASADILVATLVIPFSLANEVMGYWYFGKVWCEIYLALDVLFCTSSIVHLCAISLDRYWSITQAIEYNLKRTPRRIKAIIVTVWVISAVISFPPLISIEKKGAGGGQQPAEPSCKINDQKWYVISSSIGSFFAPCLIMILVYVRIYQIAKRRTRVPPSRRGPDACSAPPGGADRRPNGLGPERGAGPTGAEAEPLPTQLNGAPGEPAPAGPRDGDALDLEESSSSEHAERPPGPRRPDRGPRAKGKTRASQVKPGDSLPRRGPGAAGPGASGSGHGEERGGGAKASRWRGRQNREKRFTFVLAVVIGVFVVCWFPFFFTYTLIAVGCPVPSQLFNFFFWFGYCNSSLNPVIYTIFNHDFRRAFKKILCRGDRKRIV
T4 sequence (Q01337 whole entry): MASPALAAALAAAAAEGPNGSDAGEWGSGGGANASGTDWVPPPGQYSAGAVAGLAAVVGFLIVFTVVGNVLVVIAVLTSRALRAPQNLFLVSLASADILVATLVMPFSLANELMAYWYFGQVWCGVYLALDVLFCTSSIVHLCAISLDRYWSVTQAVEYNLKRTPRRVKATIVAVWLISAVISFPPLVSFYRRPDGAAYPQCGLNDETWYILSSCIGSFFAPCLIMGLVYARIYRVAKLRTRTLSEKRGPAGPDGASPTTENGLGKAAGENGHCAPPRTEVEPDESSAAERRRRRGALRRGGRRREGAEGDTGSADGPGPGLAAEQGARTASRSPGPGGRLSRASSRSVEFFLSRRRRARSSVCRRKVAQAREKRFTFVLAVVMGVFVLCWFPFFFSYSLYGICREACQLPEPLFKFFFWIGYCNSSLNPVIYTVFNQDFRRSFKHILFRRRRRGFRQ

[9] = Ratio of agonist potencies against alpha2 and alpha-1 adrenoceptors; format: functional
[10] = Selectivity between pre- and post-synaptic sites of action.; format: functional
[11] = target: T3, Adrenergic receptor alpha-1 (Rattus norvegicus); assay: Post-synaptic alpha-1 adrenergic receptor (rat anococcygeus) agonistic activity relative to phenylephrine; Inactive; format: functional; how it was run: as §1
[12] = target: T1, Alpha-2 adrenergic receptor (Mus musculus); assay: Presynaptic alpha-2 adrenergic receptor agonistic activity in mouse vas deferens relative to clonidine; format: functional, tissue-based; how it was run: as §1
[13] = target: T4, Alpha-2 adrenergic receptor; assay: Alpha-2 adrenergic receptor […] in mouse vas deferens assay compared to clonidine; format: functional, tissue-based; how it was run: as §1
[14] = target: T3, Adrenergic receptor alpha-1 (Rattus norvegicus); assay: In vitro inhibition of the contractile effect of phenylephrine on the isolated rat anococcygeus; potency relative to idazoxan; Inactive.; format: functional
[15] = target: T3, Adrenergic receptor alpha-1 (Rattus norvegicus); assay: Post-synaptic alpha-1 adrenergic receptor (rat anococcygeus) agonistic activity relative to phenylephrine; format: functional; how it was run: as §1

Compound: Clc1cccc(Cl)c1NC1=NCCN1
- IC40 [1]: 3.68 nM
- pD2 [2]: 8.8

Compound: CCCCCC1(C2=NCCN2)Cc2ccccc2O1.Cl (centres undefined)
- pA2 [3]: 6.47
- Agonist potency [4]: inactive
- Antagonist potency [5]: 0.44
- Agonist potency [6]: inactive
- Antagonist potency [7]: 1
- pA2 [8]: 7.97
- Selectivity ratio [9]: 32
- Ratio [10]: 0.44

Compound: CCCC1(C2=NCCN2)Cc2ccccc2O1.Cl (centres undefined)
- pA2 [3]: 6.39
- Agonist potency [4]: inactive
- Antagonist potency [5]: 1.9
- Agonist potency [6]: inactive
- Antagonist potency [7]: 1
- pA2 [8]: 8.63
- Selectivity ratio [9]: 175
- Ratio [10]: 1.9

Compound: COc1ccc2c(c1)CC(C1=NCCN1)O2 (centres undefined)
- Agonist potency [4]: inactive
- Antagonist potency [5]: 0.12
- Agonist potency [11]: inactive
- Antagonist potency [7]: 0.023
- Ratio [10]: 5.2

Compound: Cl.Clc1ccc2c(c1)CC(C1=NCCN1)O2 (centres undefined)
- pA2 [3]: 7.05
- Agonist potency [4]: inactive
- Antagonist potency [5]: 0.53
- Agonist potency [6]: inactive
- Antagonist potency [7]: 0.35
- pA2 [8]: 7.8
- Selectivity ratio [9]: 5.6
- Ratio [10]: 1.5

Compound: CCC1(C2=NCCN2)Cc2ccccc2O1.Cl (centres undefined) [EFAROXAN HYDROCHLORIDE]
- pA2 [3]: 5.91
- Agonist potency [4]: inactive
- Antagonist potency [5]: 1.8
- Agonist potency [6]: inactive
- Antagonist potency [7]: 0.3
- pA2 [8]: 8.32
- Selectivity ratio [9]: 258
- Ratio [10]: 6

Compound: CC1(C2=NCCN2)Cc2ccccc2O1 (centres undefined)
- Agonist potency [12]: 0.002
- Antagonist potency [5]: 0.25
- Agonist potency [11]: inactive
- Antagonist potency [7]: 0.35
- Ratio [10]: 0.71

Compound: Cl.c1ccc2c(c1)OCC(C1=NCCN1)O2 (centres undefined) [IDAZOXAN HYDROCHLORIDE]
- pA2 [13]: 7.98

Compound: Cc1cc(Cl)cc2c1OC(C1=NCCN1)C2 (centres undefined)
- Agonist potency [4]: inactive
- Antagonist potency [5]: 0.5
- Antagonist potency [14]: inactive
- Agonist potency [15]: 1
